Source: ChEMBL document CHEMBL2040777, “N-Aryl-N'-(chroman-4-yl)ureas and thioureas display in vitro anticancer activity and selectivity on apoptosis-resistant glioblastoma cells: screening, synthesis of simplified derivatives, and structure-activity relationship analysis” (Eur J Med Chem, 2012)
Calls of active or inactive are those of the source. No cut-off for these calls is given here.

Legend:
B16-F10 = experiment: Growth inhibition of mouse B16F10 cells after 72 hrs by MTT assay; assay type: functional, cell-based; conditions: B16-F10, 72 h
[1] = Cytostatic activity against human U373 cells assessed as global growth ratio by measuring number of cells counted in the last and the first frame of study at 20 uM by quantitative videomicroscopic analysis; assay type: functional, U-373MG ATCC
Method in brief: (§1)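 U373 cells were cultured in 25 cm² flasks and filmed by computer-assisted phase-contrast time-lapse for 72 h, one image every 4 min. Growth level was the cell count in the last frame divided by the first. Global growth ratio was treated growth level over control growth level. Compounds were tested at 20 µM.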

[2] = Growth inhibition of human U373 cells after 72 hrs by MTT assay; assay type: functional, cell-based, U-373MG ATCC; conditions: U373 MG
Method in brief: (§2)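 Glioma lines were grown in RPMI with 10% heat-inactivated FCS, 4 mM glutamine, gentamicin and penicillin-streptomycin. Cells were plated for 24 h at 10,000–40,000 cells/mL, then exposed to compound for 72 h. MTT reduction to formazan was read at 570 nm (reference 630 nm). Six replicates were run.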

[3] = Cell cycle arrest in human U373 cells assessed as accumulation at G0/G1 phase at 10 to 30 uM after 24 hrs by propidium iodide staining-based flow cytometric analysis; assay type: functional; conditions: U-373MG ATCC
T98G [4] = experiment: Growth inhibition of human T98G cells after 72 hrs by MTT assay; assay type: functional, cell-based; method in brief: as §2
U-373MG ATCC = experiment: Induction of apoptosis in human U373 cells assessed as increase in subG1 cell population at 10 to 30 uM after 24 hrs by flow cytometric analysis; assay type: functional, cell-based
[5] = Growth inhibition of human Hs683 cells after 72 hrs by MTT assay; assay type: functional, cell-based; conditions: Hs 683, 72 h; method in brief: as §2
[6] = Growth inhibition of human U373 cells assessed as global growth ratio after 72 hrs by quantitative videomicroscopic analysis relative to untreated control; assay type: functional, U-373MG ATCC; conditions: U373 MG; method in brief: as §1
T98G [7] = experiment: Selectivity index, ratio of IC50 for mouse astrocytes to IC50 for human T98G cells
[8] = Selectivity index, ratio of IC50 for mouse astrocytes to IC50 for human U373 cells; parameters: species or system U-373MG ATCC
Hs 683 = experiment: Selectivity index, ratio of IC50 for mouse astrocytes to IC50 for human Hs683 cells
[9] = Cell cycle arrest in human U373 cells assessed as accumulation at G0/G1 phase at 30 to 100 uM after 24 hrs by propidium iodide staining-based flow cytometric analysis; assay type: functional; conditions: U-373MG ATCC

| Compound | IC50 (B16-F10) | Ratio [1] | IC50 [2] | Activity [3] | IC50 (T98G [4]) | Activity (U-373MG ATCC) | IC50 [5] | IC80 [6] | Ratio IC50 (T98G [7]) | Ratio IC50 [8] | Ratio IC50 (Hs 683) | Activity [9] |
| --- | --- | --- | --- | --- | --- | --- | --- | --- | --- | --- | --- | --- |
| CC1(C)CC(NC(=O)Nc2ccccc2Cl)c2cc(Cl)ccc2O1 (stereo not drawn) | 20 µM | 0.2 | 17 µM | Active | 20 µM | inactive | 25 µM | 20 µM | >10 | >10 | >10 |  |
| CC(N/C(=N\C#N)Nc1ccncc1)C(C)(C)C (stereo not drawn) [PINACIDIL ANHYDROUS] |  |  | > 100 µM |  |  |  |  |  |  |  |  | inactive |
